Measured values as given in ChEMBL document CHEMBL4257585, “Structure-Activity Relationships of Photoswitchable Diarylethene-Based β-Hairpin Peptides as Membranolytic Antimicrobial and Anticancer Agents” (J Med Chem, 2018).
Values after ≈ are worked out from the molar mass of the structure shown.

Tests used:
Escherichia coli = experiment: Antimicrobial activity against Escherichia coli DSM 1103 after 22 hrs by resazurin dye based spectrophotometry; assay type: functional; details: DSM 1103, 22 h
Method in brief: (§1)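 2-fold broth microdilution in Mueller–Hinton medium; peptide stocks 1024 μg/mL in 50% ethanol. Exponential-phase cultures diluted to OD550 0.2, then 1:100 (B. subtilis) or 1:1000 (E. coli), giving 5 × 10^5 CFU/mL per well. Incubated 22 h, 37 °C, static; then resazurin (0.2 mg/mL solution) added for 2 h at 37 °C, read visually and spectrophotometrically. Tested in both photoforms.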

[1] = Therapeutic index, ratio of HC50 for human RBC to MIC for Escherichia coli DSM 1103; assay type: toxicity; details: human red blood cells versus Escherichia coli DSM 1103
Method in brief: (§2)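 Ratio of HC50 (RBC) to HeLa IC50 or to MIC against B. subtilis or E. coli; values measured in mg/mL and recalculated to μM, 2-fold dilution without curve fitting, accuracy within a factor of 2.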

Bacillus subtilis = experiment: Antimicrobial activity against Bacillus subtilis DSM 347 after 22 hrs by resazurin dye based spectrophotometry; assay type: functional; details: DSM 347, 22 h; method in brief: as §1
[2] = Therapeutic index, ratio of HC50 for human RBC to MIC for Bacillus subtilis DSM 347; assay type: toxicity; details: human red blood cells versus Bacillus subtilis DSM 347; method in brief: as §2
[3] = Selective ratio of HC50 for human RBC to IC50 for human HeLa cells; assay type: toxicity; details: human red blood cells versus HeLa cells; method in brief: as §2
[4] = Hemolytic activity against human RBC assessed as hemolysis after 30 mins by colorimetric method; assay type: ADME, cell-based, Erythrocyte; details: human red blood cells (erythrocytes)
Method in brief: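 Human erythrocytes washed twice in isotonic 172 mM Tris-HCl, pH 7.6; peptides dissolved in DMSO, diluted in buffer, two independent 10-step 2-fold series from 256 or 192 μg/mL. HC50 extrapolated as 50% hemolysis concentration.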

HeLa = experiment: Cytotoxicity against human HeLa cells assessed as reduction in cell viability after 24 hrs by MTT assay; assay type: functional, cell-based
Method in brief: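 HeLa cells seeded at about 5 × 10^4 cells/mL in DMEM with 10% FBS, 2 mM glutamine, gentamicin; 24 h adaptation (37 °C, 5% CO2), then 24 h peptide exposure. MTT 4 h, formazan in DMSO read at 570 nm. 2-fold series 256–0.5 (open) or 512–1 μg/mL (closed), four repetitions; IC50 extrapolated from killing curves. Closed form handled in dim light.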

Compound | MIC (Escherichia coli) | MIC (Bacillus subtilis) | selectivity ratio [1] | selectivity ratio [2] | selectivity ratio [3] | HC50 at 0.5 h [4] | IC50 (HeLa)
CC(C)C(=O)NCC[C@@H]1NC(=O)C2=CC3=C4CCCC4=C4C=C(S[C@]4(C)[C@@]3(C)S2)C(=O)[C@H]2CCCN2C(=O)[C@H](C(C)C)NC(=O)[C@H](CCCN)NC(=O)[C@H](C(C)C)NC(=O)[C@@H]2CCCN2C(=O)[C@@H](Cc2ccccc2)NC(=O)[C@H](C(C)C)NC(=O)[C@H](CCCN)NC1=O | 194 µM (≈ 257 µg/mL) | 48 µM (≈ 63.5 µg/mL) | 2 | 8.1 | 2 | 387 µM | 194 µM
CC(C)C[C@@H]1NC(=O)[C@H](CCCN)NC(=O)[C@H](C)NC(=O)C2=CC3=C4CCCC4=C4C=C(S[C@]4(C)[C@@]3(C)S2)C(=O)[C@H]2CCCN2C(=O)[C@H](C)NC(=O)[C@H](CCCN)NC(=O)[C@H](C(C)C)NC(=O)[C@@H]2CCCN2C(=O)[C@@H](Cc2ccccc2)NC1=O | 212 µM (≈ 257 µg/mL) | 40 µM (≈ 48.4 µg/mL) | 0.8 | 4.4 | 1.7 | 175 µM | 106 µM
CC(C)C[C@@H]1NC(=O)[C@H](CCCCN)NC(=O)[C@H](C(C)C)NC(=O)C2=CC3=C4CCCC4=C4C=C(S[C@]4(C)[C@@]3(C)S2)C(=O)[C@H]2CCCN2C(=O)[C@H](C(C)C)NC(=O)[C@H](CCCCN)NC(=O)[C@H](C(C)C)NC(=O)[C@H](CC(C)C)NC(=O)[C@@H](CCCCN)NC(=O)[C@@H]2CCCN2C(=O)[C@@H](Cc2ccccc2)NC(=O)[C@H](C(C)C)NC(=O)[C@H](CCCCN)NC1=O | 73 µM (≈ 129 µg/mL) | 2 µM (≈ 3.53 µg/mL) | 0.2 | 7 | 0.8 | 14 µM | 18 µM
Cc1sc2cc1C1=C(CCC1)c1cc(sc1C)C(=O)[C@H]1CCCN1C(=O)[C@H](C(C)C)NC(=O)[C@H](CCCN)N(C)C(=O)[C@H](C(C)C)NC(=O)[C@@H]1CCCN1C(=O)[C@@H](Cc1ccccc1)N(C)C(=O)[C@H](C(C)C)NC(=O)[C@H](CCCN)NC(=O)[C@H](C(C)C)NC2=O | 100 µM (≈ 128 µg/mL) | 2 µM (≈ 2.56 µg/mL) | 0.6 | 29.5 | 2.4 | 59 µM | 25 µM
Cc1sc2cc1C1=C(CCC1)c1cc(sc1C)C(=O)[C@H]1CCCN1C(=O)[C@H](C(C)C)NC(=O)[C@H](CCCN)NC(=O)[C@H](C(C)C)NC(=O)[C@@H]1CCCN1C(=O)[C@@H](Cc1ccccc1)NC(=O)[C@H](C(C)C)NC(=O)[C@H](CCCN)NC(=O)[C@H](CCNC(=O)C(C)C)NC2=O | 97 µM (≈ 128 µg/mL) | 3 µM (≈ 3.97 µg/mL) | 1.8 | 56.7 | 4.7 | 170 µM | 36 µM
Cc1sc2cc1C1=C(CCC1)c1cc(sc1C)C(=O)[C@H]1CCCN1C(=O)[C@H](CC(C)C)NC(=O)[C@H](CCCNC(=N)N)NC(=O)[C@H](C(C)C)NC(=O)[C@@H]1CCCN1C(=O)[C@@H](Cc1ccccc1)NC(=O)[C@H](CC(C)C)NC(=O)[C@H](CCCNC(=N)N)NC(=O)[C@H](C(C)C)NC2=O | 35 µM (≈ 47.8 µg/mL) | 3 µM (≈ 4.09 µg/mL) | 0.1 | 0.7 | 0.5 | 2 µM | 4 µM
C[C@]12SC3=CC1=C1CCCC1=C1C=C(S[C@@]12C)C(=O)[C@H]1CCCN1C(=O)[C@H](CCCCN)NC(=O)[C@H](C12CC4CC(CC(C4)C1)C2)NC(=O)[C@H](CCCN)NC(=O)[C@@H]1CCCN1C(=O)[C@@H](Cc1ccccc1)NC(=O)[C@H](CCCN)NC(=O)[C@H](C12CC4CC(CC(C4)C1)C2)NC(=O)[C@H](CCCN)NC3=O | 8 µM (≈ 11.8 µg/mL) | 3 µM (≈ 4.44 µg/mL) | 0.1 | 0.3 | 0.1 | 1 µM | 11 µM
Cc1sc2cc1C1=C(CCC1)c1cc(sc1C)C(=O)[C@H]1CCCN1C(=O)[C@H](C(C)C)NC(=O)[C@H](CCCN)NC(=O)[C@H](C(C)C)NC(=O)[C@@H]1CCCN1C(=O)[C@@H](Cc1ccccc1)NC(=O)[C@H](C(C)C)NC(=O)[C@H](CCCN)NC(=O)[C@H]([C@H](O)C(C)C)NC2=O | 100 µM (≈ 128 µg/mL) | 2 µM (≈ 2.57 µg/mL) | 0.6 | 28 | 2.2 | 56 µM | 25 µM

Continued, in another order:

MIC (Escherichia coli) | MIC (Bacillus subtilis) | Compound | selectivity ratio [1] | selectivity ratio [2] | selectivity ratio [3] | HC50 at 0.5 h [4] | IC50 (HeLa)
47 µM (≈ 63.6 µg/mL) | 3 µM (≈ 4.06 µg/mL) | Cc1sc2cc1C1=C(CCC1)c1cc(sc1C)C(=O)[C@H]1CCCN1C(=O)[C@H](CC(C)C)NC(=O)[C@H](CCCCN)NC(=O)[C@H](C(C)C)NC(=O)[C@H](CCCCN)N(C)C(=O)[C@@H](Cc1ccccc1)NC(=O)[C@H](CC(C)C)NC(=O)[C@H](CCCCN)NC(=O)[C@H](C(C)C)NC2=O | 0.1 | 1.3 | 1.3 | 4 µM | 3 µM
164 µM (≈ 257 µg/mL) | 10 µM (≈ 15.7 µg/mL) | CC(C)C[C@@H]1NC(=O)C2=CC3=C4CCCC4=C4C=C(S[C@]4(C)[C@@]3(C)S2)C(=O)[C@H]2CCCN2C(=O)[C@H](C(C)C)NC(=O)[C@H](CCCCN)NC(=O)[C@H](CC(C)C)NC(=O)[C@H](CCCCN)NC(=O)[C@@H]2CCCN2C(=O)[C@@H](Cc2ccccc2)NC(=O)[C@H](CCCCN)NC(=O)[C@H](C(C)C)NC(=O)[C@H](CCCCN)NC1=O | 0.5 | 8.2 | 1 | 82 µM | 82 µM
95 µM (≈ 129 µg/mL) | 3 µM (≈ 4.06 µg/mL) | CC(C)C[C@@H]1NC(=O)[C@H](CCCCN)NC(=O)[C@H](C(C)C)NC(=O)C2=CC3=C4CCCC4=C4C=C(S[C@]4(C)[C@@]3(C)S2)C(=O)[C@H]2CCCN2C(=O)[C@H](CC(C)C)NC(=O)[C@H](CCCCN)NC(=O)[C@H](C(C)C)NC(=O)[C@H](CCCCN)N(C)C(=O)[C@@H](Cc2ccccc2)NC1=O | 0.2 | 7.3 | 0.9 | 22 µM | 24 µM
186 µM (≈ 257 µg/mL) | 1 µM (≈ 1.38 µg/mL) | CCCCN1C(=O)[C@@H](Cc2ccccc2)NC(=O)[C@H](CC(C)C)NC(=O)[C@H](CCCN)NC(=O)[C@H]([C@@H](C)CC)NC(=O)C2=CC3=C4CCCC4=C4C=C(S[C@]4(C)[C@@]3(C)S2)C(=O)[C@H]2CCCN2C(=O)[C@H](CC(C)C)NC(=O)[C@H](CCCN)NC(=O)[C@H]([C@@H](C)CC)NC(=O)[C@@H]1CC(C)C | 0.1 | 13 | 1 | 13 µM | 13 µM
204 µM (≈ 256 µg/mL) | 51 µM (≈ 64 µg/mL) | CC(C)[C@@H]1NC(=O)C2=CC3=C4CCCC4=C4C=C(S[C@]4(C)[C@@]3(C)S2)C(=O)[C@H]2CCCN2C(=O)[C@H]([C@@H](C)O)NC(=O)[C@H](CCCN)NC(=O)[C@H](C(C)C)NC(=O)[C@@H]2CCCN2C(=O)[C@@H](Cc2ccccc2)NC(=O)[C@H](C(C)C)NC(=O)[C@H](CCCN)NC1=O | 2 | 8 | 2.7 | 408 µM | 153 µM
36 µM (≈ 64 µg/mL) | 1 µM (≈ 1.78 µg/mL) | CC(C)C[C@@H]1NC(=O)[C@H](CCCCN)NC(=O)[C@H](C(C)C)NC(=O)C2=CC3=C4CCCC4=C4C=C(S[C@]4(C)[C@@]3(C)S2)C(=O)[C@H]2CCCN2C(=O)[C@H](CC(C)C)NC(=O)[C@H](CCCCN)NC(=O)[C@H](C(C)C)NC(=O)[C@H](CCCCN)NC(=O)[C@H](CC(C)C)NC(=O)[C@@H]2CCCN2C(=O)[C@@H](Cc2ccccc2)NC(=O)[C@H](C(C)C)NC(=O)[C@H](CCCCN)NC1=O | 1 | 37 | 1.3 | 37 µM | 28 µM
